Measured values published in ChEMBL document CHEMBL4339190, “2,6-Disubstituted imidazo[2,1-b][1,3,4]thiadiazole derivatives as potent staphylococcal biofilm inhibitors” (Eur J Med Chem, 2019).

Experiments:
Staphylococcus aureus [1] = assay: Antimicrobial activity against Staphylococcus aureus ATCC 25923 assessed as growth inhibition of planktonic forms incubated for 24 hrs; type: organism-based; details: in vitro
Procedure, shortened: (§1)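 Broth microdilution in tryptic soy broth. Two-fold series 100 to 0.75 μg/mL made from a 1 mg/mL stock in 0.9% NaCl. Inoculum ~10⁶ cfu/mL taken from a 24 h culture, 37 °C 24 h.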

Staphylococcus aureus [2] = assay: Antimicrobial activity against Staphylococcus aureus ATCC 6538 assessed as growth inhibition of planktonic forms incubated for 24 hrs; type: organism-based; details: in vitro; procedure, shortened: as §1
[3] = test system: Staphylococcus epidermidis; assay: Antimicrobial activity against Staphylococcus epidermidis ATCC 12228 assessed as growth inhibition of planktonic forms incubated for 24 hrs; type: organism-based; details: in vitro; procedure, shortened: as §1
Pseudomonas aeruginosa [4] = assay: Antimicrobial activity against Pseudomonas aeruginosa ATCC 15442 assessed as growth inhibition of planktonic forms incubated for 24 hrs; type: organism-based; details: in vitro; procedure, shortened: as §1
Escherichia coli [5] = assay: Antimicrobial activity against Escherichia coli ATCC 25922 assessed as growth inhibition of planktonic forms incubated for 24 hrs; type: organism-based; details: in vitro; procedure, shortened: as §1
Staphylococcus aureus [6] = assay: Antibiofilm activity against Staphylococcus aureus ATCC 25923 incubated for 24 hrs by crystal violet-staining based assay; type: functional
Procedure, shortened: (§2)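 Biofilm prevention: 0.5 McFarland inoculum (2.5 µL) in 100 µL TSB with 2% w/v glucose, compound present from the start over 100–0.1 µg/mL, 37 °C 24 h. Washed with PBS, stained 0.1% w/v crystal violet 30 min, eluted with 33% v/v acetic acid, read at 570 nm. BIC50 (50% inhibition versus untreated control) derived by linear regression; triplicate, repeated at least twice.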

Staphylococcus aureus [7] = assay: Antibiofilm activity against Staphylococcus aureus ATCC 6538 incubated for 24 hrs by crystal violet-staining based assay; type: functional; procedure, shortened: as §2
[8] = test system: Staphylococcus epidermidis; assay: Antibiofilm activity against Staphylococcus epidermidis ATCC 12228 incubated for 24 hrs by crystal violet-staining based assay; type: functional; procedure, shortened: as §2
Pseudomonas aeruginosa [9] = assay: Antibiofilm activity against Pseudomonas aeruginosa ATCC 15442 assessed as inhibition of biofilm formation at 100 ug/ml incubated for 24 hrs by crystal violet-staining based assay; type: functional; details: ATCC 15442, 24 h
Escherichia coli [10] = assay: Antibiofilm activity against Escherichia coli ATCC 25922 assessed as inhibition of biofilm formation at 100 ug/ml incubated for 24 hrs by crystal violet-staining based assay; type: functional; details: ATCC 25922, 24 h
Pseudomonas aeruginosa [11] = assay: Antibiofilm activity against Pseudomonas aeruginosa ATCC 15442 incubated for 24 hrs by crystal violet-staining based assay; type: functional; procedure, shortened: as §2

SMILES	MIC (Staphylococcus aureus [1])	MIC (Staphylococcus aureus [2])	MIC [3]	MIC (Pseudomonas aeruginosa [4])	MIC (Escherichia coli [5])	MBIC50 (Staphylococcus aureus [6])	inhibition (Staphylococcus aureus [6])	MBIC50 (Staphylococcus aureus [7])	inhibition (Staphylococcus aureus [7])	MBIC50 [8]	inhibition [8]	inhibition at 100 µg/mL (Pseudomonas aeruginosa [9])	inhibition at 100 µg/mL (Escherichia coli [10])	MBIC50 (Pseudomonas aeruginosa [11])	inhibition (Pseudomonas aeruginosa [11])
Br.Cn1cc(-c2nn3cc(-c4ccc(F)cc4)nc3s2)c2ccccc21	> 100 µg/mL	> 100 µg/mL	> 100 µg/mL	> 100 µg/mL	> 100 µg/mL	8.6 µM	Dose-dependent effect	17.9 µM	Dose-dependent effect	68.9 µM	Dose-dependent effect	< 15%	< 15%	–	–
Br.Fc1ccc(-c2cn3nc(-c4c[nH]c5ccccc45)sc3n2)cc1	> 100 µg/mL	> 100 µg/mL	> 100 µg/mL	> 100 µg/mL	> 100 µg/mL	15.6 µM	Dose-dependent effect	13.4 µM	Dose-dependent effect	30.8 µM	Dose-dependent effect	–	< 15%	47.4 µM	Dose-dependent effect
O=[N+]([O-])c1ccc(-c2cn3nc(-c4c[nH]c5ccccc45)sc3n2)cc1	> 100 µg/mL	> 100 µg/mL	> 100 µg/mL	> 100 µg/mL	> 100 µg/mL	47.5 µM	Dose-dependent effect	20.2 µM	Dose-dependent effect	41.2 µM	Dose-dependent effect	< 15%	< 15%	–	–
COc1ccc(OC)c(-c2cn3nc(-c4cn(C)c5ccc(Cl)cc45)sc3n2)c1	> 100 µg/mL	> 100 µg/mL	> 100 µg/mL	> 100 µg/mL	> 100 µg/mL	163 µM	Dose-dependent effect	69.4 µM	Dose-dependent effect	8.1 µM	Dose-dependent effect	< 15%	< 15%	–	–
Br.COc1ccc(OC)c(-c2cn3nc(-c4cn(C)c5ccccc45)sc3n2)c1	> 100 µg/mL	> 100 µg/mL	> 100 µg/mL	> 100 µg/mL	> 100 µg/mL	24.3 µM	Dose-dependent effect	3.6 µM	Dose-dependent effect	25 µM	Dose-dependent effect	–	< 15%	–	–
Br.c1ccc(-c2cn3nc(-c4c[nH]c5ccccc45)sc3n2)cc1	> 100 µg/mL	> 100 µg/mL	> 100 µg/mL	> 100 µg/mL	> 100 µg/mL	35.9 µM	Dose-dependent effect	46.5 µM	Dose-dependent effect	59.1 µM	Dose-dependent effect	< 15%	< 15%	–	–
Br.COc1ccc(OC)c(-c2cn3nc(-c4cn(C)c5ccc(Br)cc45)sc3n2)c1	> 100 µg/mL	> 100 µg/mL	> 100 µg/mL	> 100 µg/mL	> 100 µg/mL	90.8 µM	Dose-dependent effect	8.9 µM	Dose-dependent effect	52.3 µM	Dose-dependent effect	–	< 15%	28.5 µM	Dose-dependent effect
Br.COc1ccc(OC)c(-c2cn3nc(-c4c[nH]c5ccc(Br)cc45)sc3n2)c1	> 100 µg/mL	> 100 µg/mL	> 100 µg/mL	> 100 µg/mL	> 100 µg/mL	26.4 µM	Dose-dependent effect	16.5 µM	Dose-dependent effect	36.1 µM	Dose-dependent effect	< 15%	< 15%	–	–
O=[N+]([O-])c1ccc(-c2cn3nc(-c4c[nH]c5ccc(Br)cc45)sc3n2)cc1	> 100 µg/mL	> 100 µg/mL	> 100 µg/mL	> 100 µg/mL	> 100 µg/mL	23.9 µM	Dose-dependent effect	27 µM	Dose-dependent effect	19.1 µM	Dose-dependent effect	–	< 15%	43.3 µM	Dose-dependent effect
FC(F)(F)c1ccc(-c2cn3nc(-c4c[nH]c5ccc(Cl)cc45)sc3n2)cc1	> 100 µg/mL	> 100 µg/mL	> 100 µg/mL	> 100 µg/mL	> 100 µg/mL	9.7 µM	Dose-dependent effect	12.6 µM	Dose-dependent effect	24.5 µM	Dose-dependent effect	< 15%	< 15%	–	–
Br.Cn1cc(-c2nn3cc(-c4ccccc4)nc3s2)c2ccccc21	> 100 µg/mL	> 100 µg/mL	> 100 µg/mL	> 100 µg/mL	> 100 µg/mL	23 µM	Dose-dependent effect	18.9 µM	Dose-dependent effect	47.9 µM	Dose-dependent effect	< 15%	< 15%	–	–
Br.Fc1ccc(-c2cn3nc(-c4c[nH]c5ccc(Cl)cc45)sc3n2)cc1	> 100 µg/mL	> 100 µg/mL	> 100 µg/mL	> 100 µg/mL	> 100 µg/mL	51.3 µM	Dose-dependent effect	24.2 µM	Dose-dependent effect	100.7 µM	Dose-dependent effect	< 15%	< 15%	–	–
Br.Cn1cc(-c2nn3cc(-c4ccc(C(F)(F)F)cc4)nc3s2)c2cc(Br)ccc21	> 100 µg/mL	> 100 µg/mL	> 100 µg/mL	> 100 µg/mL	> 100 µg/mL	–	–	–	–	–	–	–	–	–	–
Br.COc1cccc(-c2cn3nc(-c4c[nH]c5ccc(Cl)cc45)sc3n2)c1	> 100 µg/mL	> 100 µg/mL	> 100 µg/mL	> 100 µg/mL	> 100 µg/mL	31.6 µM	Dose-dependent effect	15.1 µM	Dose-dependent effect	32.7 µM	Dose-dependent effect	–	< 15%	29 µM	Dose-dependent effect
Br.O=[N+]([O-])c1ccc(-c2cn3nc(-c4c[nH]c5ccc(Cl)cc45)sc3n2)cc1	> 100 µg/mL	> 100 µg/mL	> 100 µg/mL	> 100 µg/mL	> 100 µg/mL	55.3 µM	Dose-dependent effect	35.8 µM	Dose-dependent effect	28.5 µM	Dose-dependent effect	< 15%	< 15%	–	–
Cn1cc(-c2nn3cc(-c4ccc(C(F)(F)F)cc4)nc3s2)c2cc(Cl)ccc21	> 100 µg/mL	> 100 µg/mL	> 100 µg/mL	> 100 µg/mL	> 100 µg/mL	–	–	–	–	–	–	–	–	–	–
Br.COc1cccc(-c2cn3nc(-c4cn(C)c5ccc(Br)cc45)sc3n2)c1	> 100 µg/mL	> 100 µg/mL	> 100 µg/mL	> 100 µg/mL	> 100 µg/mL	16 µM	Dose-dependent effect	12.4 µM	Dose-dependent effect	63.8 µM	Dose-dependent effect	–	< 15%	26.3 µM	Dose-dependent effect
